Reference: ChEMBL document CHEMBL4732095, “Novel naphthylamide derivatives as dual-target antifungal inhibitors: Design, synthesis and biological evaluation” (Eur J Med Chem, 2021)
Active and inactive are the calls of the source. No cut-off for these calls is given here.

Experiments:
[1] = Hepatotoxicity in mouse infected with Candida albicans SC5314 assessed as effect on alanine aminotransferase level in plasma administered via abdomen for 7 days (reference value: 105 +/- 8.3 IU/L); format: toxicity; conditions: ip, 168 h, time 7 day
Candida albicans [2] = experiment: Antifungal activity against Candida albicans ATCC SC5314 assessed as reduction in cell division at 10 nM/mL by polarizing microscopy; format: functional, organism-based; conditions: dose 10.0 nmol/ml
Outline: (§1)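 C. albicans ATCC SC5314 observed by polarizing microscopy over treatment time. Untreated, fluconazole- and naftifine-treated control groups were included. Cell density, dividing cells and cell fracture were assessed, with cell counts taken per field.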

Candida albicans [3] = experiment: Antifungal activity against Candida albicans ATCC SC5314 assessed as reduction in size of fungal cells (reference value: 8.29 micrometer); format: functional
[4] = Toxicity in mouse infected with Candida albicans SC5314 assessed as change in body weight administered via abdomen for 7 days; conditions: in vivo, ip, 168 h, time 7 day
Outline: (§2)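 Mice infected with C. albicans SC5314 by subcutaneous abdominal injection, then randomized into saline, and two compound-treated groups. Treatment given by abdominal injection for 7 days, with body weight monitored. Heart, liver, spleen, lung, kidney and infected abdominal tissue harvested for H&E histology.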

Candida albicans SC5314 [5] = experiment: Inhibition of SE/CYP51 in Candida albicans ATCC SC5314 assessed as squalene level at 0.125 ug/ml incubated for 48 hrs by LC/MS analysis; design: scale not given: the % may be the effect or the level left; conditions: dose 0.125 µg/ml
Outline: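 C. albicans ATCC SC5314 cells exposed to drug at 0.125, 0.5 or 4 μg/mL for 48 h, alongside an untreated control. Sterols were extracted and analysed by LC-MS. Ergosterol, squalene, lanosterol, eburicol and unknown sterols are each given as % of total sterols, calculated from the peak area ratio of each component.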

Candida albicans [6] = experiment: In vivo antifungal activity against Candida albicans infected in mouse assessed as disappearance of cell nuclear aggregation injected via abdomen for 7 days by H and E staining based histological analysis; format: functional, organism-based; conditions: SC5314, time 7.0 day; outline: as §2
Candida albicans [7] = experiment: In vivo antifungal activity against Candida albicans SC5314 infected in mouse assessed as uniform cell distribution injected via abdomen for 7 days by H and E staining based histological analysis; format: functional, organism-based; conditions: time 7.0 day; outline: as §2
Candida albicans SC5314 [8] = experiment: Inhibition of SE/CYP51 in Candida albicans ATCC SC5314 assessed as unknown sterol level at 0.5 ug/ml incubated for 48 hrs by LC/MS analysis (reference value: 3.5 %); design: scale not given: the % may be the effect or the level left; conditions: dose 0.5 µg/ml
Outline: (§3)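 C. albicans SC5314 cells exposed to compound at 0.125, 0.5 or 4 μg/mL for 48 h, alongside untreated, fluconazole and naftifine controls. Sterols (ergosterol, squalene, lanosterol, eburicol, unknown) analysed by LC-MS. Each component expressed as percentage of total sterols from peak area ratios.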

Pichia kudriavzevii = experiment: Antifungal activity against Candida krusei ATCC 6258 assessed as inhibition of microbial growth by NCCLS protocol based method; format: functional
Outline: (§4)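 Broth MIC50 determined following NCCLS guidelines in Sabouraud medium, with fungal suspension in 24-well format. Compound tested at 0.0625, 0.125, 0.5, 1, 2, 4, 8 and 16 μg/mL. Plates cultured statically at 35 °C. MIC50 is the lowest concentration giving 50% growth inhibition. Naftifine and fluconazole served as positive controls.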

[9] = Inhibition of Candida albicans ATCC SC5314 SE incubated for 30 mins by spectrophotometric method
Outline: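 Enzymes (SE, CYP51) extracted from C. albicans SC5314 using kits. 50 µg enzyme incubated with varying compound concentrations for 30 min at 37 °C in Tris pH 7.4, KCl, MgCl2, 2 mM NADPH, with squalene or eburicol as substrate. Reaction stopped with acetonitrile and centrifuged. Eburicol consumption (CYP51) read by HPLC. Squalene, after sulfuric acid/formaldehyde derivatization, read at 400 nm (SE). IC50 reported.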

Aspergillus fumigatus = experiment: Antifungal activity against Aspergillus fumigatus KM8001 assessed as inhibition of microbial growth by NCCLS protocol based method; format: functional; outline: as §4
Candida albicans SC5314 [10] = experiment: Inhibition of SE/CYP51 in Candida albicans ATCC SC5314 assessed as unknown sterol level at […] ug/ml incubated for 48 hrs by LC/MS analysis (reference value: 3.5 %); design: scale not given: the % may be the effect or the level left; conditions: dose 0.125 µg/ml
Candida albicans [11] = experiment: Antifungal activity against Candida albicans ATCC SC5314 assessed as decrease in fungal cell density at 10 nM/mL by polarizing microscopy; format: functional, organism-based; conditions: dose 10.0 nmol/ml; outline: as §1
Candida albicans [12] = experiment: Antifungal activity against Candida albicans ATCC 10231 assessed as inhibition of microbial growth by NCCLS protocol based method; format: functional; outline: as §4
Nakaseomyces glabratus = experiment: Antifungal activity against Candida glabrata ATCC 0001 assessed as inhibition of microbial growth by NCCLS protocol based method; format: functional; outline: as §4
Candida albicans SC5314 [13] = experiment: Inhibition of SE/CYP51 in Candida albicans ATCC SC5314 assessed as ergosterol level at […] ug/ml incubated for 48 hrs by LC/MS analysis (reference value: 95.1 %); design: scale not given: the % may be the effect or the level left; conditions: dose 0.125 µg/ml
Candida albicans SC5314 [14] = experiment: Inhibition of SE/CYP51 in Candida albicans ATCC SC5314 assessed as eburicol level at 4 ug/ml incubated for 48 hrs by LC/MS analysis (reference value: 1.4 %); design: scale not given: the % may be the effect or the level left; conditions: dose 4.0 µg/ml; outline: as §3
Candida albicans SC5314 [15] = experiment: Inhibition of SE/CYP51 in Candida albicans ATCC SC5314 assessed as ergosterol level at 0.5 ug/ml incubated for 48 hrs by LC/MS analysis (reference value: 95.1 %); design: scale not given: the % may be the effect or the level left; conditions: dose 0.5 µg/ml; outline: as §3
Candida albicans [16] = experiment: Antifungal activity against fluconazole-resistant Candida albicans CaR assessed as inhibition of microbial growth by NCCLS protocol based method; format: functional
Candida albicans SC5314 [17] = experiment: Inhibition of SE/CYP51 in Candida albicans ATCC SC5314 assessed as eburicol level at 0.5 ug/ml incubated for 48 hrs by LC/MS analysis (reference value: 1.4 %); design: scale not given: the % may be the effect or the level left; conditions: dose 0.5 µg/ml; outline: as §3
[18] = Toxicity in mouse infected with Candida albicans SC5314 assessed as change in liver morphology administered via abdomen for 7 days by H and E staining based histological analysis; conditions: in vivo, ip, 168 h, time 7 day; outline: as §2
[19] = Toxicity in mouse infected with Candida albicans SC5314 assessed as change in spleen morphology administered via abdomen for 7 days by H and E staining based histological analysis; conditions: in vivo, ip, 168 h, time 7 day; outline: as §2
Candida albicans [20] = experiment: Antifungal activity against fluconazole-resistant Candida albicans 904 assessed as inhibition of microbial growth by NCCLS protocol based method; format: functional
[21] = Renal toxicity in mouse infected with Candida albicans SC5314 assessed as effect on blood urea nitrogen level administered via abdomen for 7 days (reference value: 6.8 +/-0.4 mmol/L); conditions: in vivo, ip, 168 h, time 7 day
Candida albicans SC5314 [22] = experiment: Inhibition of SE/CYP51 in Candida albicans ATCC SC5314 assessed as squalene level at 4 ug/ml incubated for 48 hrs by LC/MS analysis; design: scale not given: the % may be the effect or the level left; conditions: dose 4.0 µg/ml; outline: as §3
[23] = Toxicity in mouse infected with Candida albicans SC5314 assessed as change in lung morphology administered via abdomen for 7 days by H and E staining based histological analysis; conditions: in vivo, ip, 168 h, time 7 day; outline: as §2
Candida albicans SC5314 [24] = experiment: Inhibition of SE/CYP51 in Candida albicans ATCC SC5314 assessed as squalene level at 0.5 ug/ml incubated for 48 hrs by LC/MS analysis; design: scale not given: the % may be the effect or the level left; conditions: dose 0.5 µg/ml; outline: as §3
Candida albicans [25] = experiment: Antifungal activity against Candida albicans ATCC SC5314 assessed as reduction in survival rate of fungal cells (reference value: 97%); format: functional
Candida albicans [26] = experiment: Antifungal activity against fluconazole-resistant Candida albicans 632 assessed as inhibition of microbial growth by NCCLS protocol based method; format: functional

Structure (SMILES)	Activity [1]	Activity (Candida albicans [2])	Activity (Candida albicans [3])	Activity [4]	Activity (Candida albicans SC5314 [5])	Activity (Candida albicans [6])	Activity (Candida albicans [7])	Activity (Candida albicans SC5314 [8])	MIC50 (Pichia kudriavzevii)	IC50 [9]	MIC50 (Aspergillus fumigatus)	Activity (Candida albicans SC5314 [10])	Activity (Candida albicans [11])	MIC50 (Candida albicans [12])	MIC50 (Nakaseomyces glabratus)	Activity (Candida albicans SC5314 [13])	Activity (Candida albicans SC5314 [14])	Activity (Candida albicans SC5314 [15])	MIC50 (Candida albicans [16])	Activity (Candida albicans SC5314 [17])	also measured
O=C(NC(Cn1ccnc1)C(=O)NCc1ccncc1)c1ccc2ccccc2c1 (stereo not drawn)	102 IU/L	Active	7.53 um	Non-Toxic	9.2%	Active	Active	4.8%	0.25 µg/mL	685 nM	4 µg/mL	5%	Active	0.25 µg/mL	0.125 µg/mL	68.4%	49.3%	35.6%	8 µg/mL	37.9%	Activity [18]: Non-Toxic; Activity [19]: Non-Toxic; MIC50 (Candida albicans [20]): > 16 µg/mL; Activity [21]: 7.3 mmol/L; Activity (Candida albicans SC5314 [22]): 20.5%; Activity [23]: Non-Toxic; Activity (Candida albicans SC5314 [24]): 14.5%; Activity (Candida albicans [25]): 16%; MIC50 (Candida albicans [26]): 8 µg/mL
CC(NC(=O)c1cccc2ccccc12)C(=O)NC(Cn1ccnc1)C(=O)c1ccccc1 (stereo not drawn)	106 IU/L	Active	7.51 um	Non-Toxic	7.9%	Active	Active	5.8%	0.25 µg/mL	961 nM	4 µg/mL	5.4%	Active	0.125 µg/mL	0.25 µg/mL	66.4%	42.6%	29.9%	4 µg/mL	34%	Activity [18]: Non-Toxic; Activity [19]: Non-Toxic; MIC50 (Candida albicans [20]): 4 µg/mL; Activity [21]: 6.4 mmol/L; Activity (Candida albicans SC5314 [22]): 27.9%; Activity [23]: Non-Toxic; Activity (Candida albicans SC5314 [24]): 21.6%; Activity (Candida albicans [25]): 11%; MIC50 (Candida albicans [26]): 8 µg/mL
